High-throughput results from PubChem.
bIAP inhibitor: intestinal alkaline phosphatase (bovine) inhibition. purified bovine IAP, CDP-star luminescence, 30 min. inhibition, % at 20 µM. 190,000 tested, under 10 active;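 active means over 50% inhibition of intestinal alkaline phosphatase at 20 µM in the single-dose screen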
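System: Purified bovine intestinal alkaline phosphatase (IAP) enzyme | Input: IAP diluted 1/65,000,000 in the well | Also added: CDP-star chemiluminescent phosphatase substrate, 30 µM final | Dosing: 20 µM single dose | Times: Enzyme reaction for 30 min at room temperature | Detection: Luminescence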
bIAP activator: intestinal alkaline phosphatase (bovine) activation | purified bovine IAP, CDP-star luminescence, 30 min; hits give high values; fold of DMSO-control signal, blank-subtracted | activation factor at 20 µM | 200,000 compounds, 0.17% hits;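 active means activation factor of 2 or more at 20 µM, a signal rise over negative controls twice the positive control's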
mIAP inh: blocks mouse intestinal alkaline phosphatase | purified mouse IAP, CDP-Star luminescence, 30 min | inhibition, % at 10 µM | 330,000 compounds, 0.2% hits | AID 2806;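 active means inhibition of at least 40% at 10 µM in the primary screen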;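 further: plate controls were DMSO with enzyme for no effect and no enzyme wells for full effect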
hIAP block: blocks human intestinal alkaline phosphatase; purified IAP, CDP-Star luminescence, 30 min; 330,000 compounds, 0.12% hits; inhibition, % at 10 µM;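 active means inhibition reaching a set limit with compound at 10 µM in the primary screen, cut at about 35% in these data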;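 further: plate controls were DMSO wells with enzyme for no effect and no-enzyme buffer wells for full effect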
Target sequence (P09923 whole entry, looked up): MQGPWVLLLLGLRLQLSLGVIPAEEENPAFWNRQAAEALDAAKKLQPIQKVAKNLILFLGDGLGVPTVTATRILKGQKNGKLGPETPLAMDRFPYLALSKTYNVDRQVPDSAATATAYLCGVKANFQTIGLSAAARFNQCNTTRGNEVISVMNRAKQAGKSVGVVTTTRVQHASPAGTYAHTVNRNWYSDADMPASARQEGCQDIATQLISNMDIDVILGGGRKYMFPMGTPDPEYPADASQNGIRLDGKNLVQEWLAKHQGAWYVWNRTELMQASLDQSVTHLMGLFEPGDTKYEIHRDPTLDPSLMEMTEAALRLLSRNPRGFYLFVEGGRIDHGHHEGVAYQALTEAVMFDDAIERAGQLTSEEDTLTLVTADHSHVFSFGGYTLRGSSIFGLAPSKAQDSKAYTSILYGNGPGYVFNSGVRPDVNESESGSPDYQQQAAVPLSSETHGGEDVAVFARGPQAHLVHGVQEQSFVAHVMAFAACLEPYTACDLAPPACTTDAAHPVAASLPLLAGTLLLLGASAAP
hIAP activ: human IAP activation; purified human IAP, CDP-Star luminescence, 30 min; hits give high values; 1 = vehicle-only enzyme, 0 = enzyme-free background; activation factor at 10 µM; 330,000 compounds, 0.16% hits; AID 2524;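 active means activation factor of the enzyme at least 2-fold when tested at 20 µM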
mIAP activ: increases mouse intestinal alkaline phosphatase activity; muIAP, CDP-Star luminescence, 30 min; hits give high values; 1 = vehicle-only enzyme signal, 0 = enzyme-free wells; activation factor at 10 µM; 330,000 compounds, 0.24% hits;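 active means activation factor of at least 2 at 20 µM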
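System: mouse IAP enzyme. Reagent: CDP-Star chemiluminescent phosphatase substrate. Benchmarks: DMSO wells, no-enzyme wells. Times: 30 min enzyme-substrate-compound incubation at room temperature. Detection: luminescence from enzymatic CDP-Star hydrolysis. Doses: test compounds delivered from DMSO solution.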
mIAP inh conf: mouse IAP inhibition confirmation; shares compounds with mIAP inh; purified mouse IAP, CDP-Star luminescence, 30 min; inhibition, % at 10 µM; 11,000 compounds, 4.7% hits;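 active means inhibition of at least 40% at 10 µM in either of the two replicates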;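 further: plate controls were DMSO wells with enzyme for no effect and buffer wells lacking enzyme for full effect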
An asterisk follows results filed as active; i = inactive; x = not tested or not shown. Compounds with a hit are over-represented: about 0.77% of the library has one in this group of screens.

SMILES | bIAP inhibitor | bIAP activator | mIAP inh | hIAP block | hIAP activ | mIAP activ | mIAP inh conf
COCCNC(=S)NNC(=O)c1ccc(-n2cnnn2)cc1 | -62 | 1.6 | 1 | -28 | 1.3 | 0.99 | x
Cc1ccc(NC(=S)NCCSc2ccc(Cl)cc2)c(C)c1 | -15 | 1.1 | -99 | 0 | 1 | 2 | x
N#CC(C#N)=C1C=C2C=C(N3CCCCC3)CCC2CC1 (stereo unspecified) | -51 | 1.5 | x | x | x | x | x
C=CCn1cc(CN2CCC(C(=O)Nc3cccc(-c4cccc(F)c4)c3)CC2)c(C)n1 | x | x | -149 | 21 | 0.79 | 2.5* | -194
O=S(=O)(Nc1ccc2c(c1)OCCO2)c1cccs1 | 9 | 0.9 | -9 | 5 | 0.95 | 1.1 | x
O=c1oc2cc(O)ccc2s1 | x | x | 48* | -11 | 1.1 | 0.52 | 72*
COc1ccc(C(CC(=O)Nc2ccccc2OC)n2cccc2)cc1 (stereo unspecified) | 11 | 0.9 | 0 | -5 | 1 | 1 | x
Cc1ccc(NC(=O)NC2CCCCCCC2)cc1C | x | x | -233 | -46 | 1.5 | 3.3* | -156
Cc1cc(-c2ccc(N=Nc3c(S(=O)(=O)O)cc4cc(S(=O)(=O)O)cc(N)c4c3O)c(C)c2)ccc1N=Nc1c(S(=O)(=O)O)cc2cc(S(=O)(=O)O)cc(N)c2c1O | x | x | 77* | 28 | 0.72 | 0.23 | 83*
Cc1cc(NS(=O)(=O)c2ccc(Nc3nc(-c4ccc(C)c(C)c4)cs3)cc2)no1 | x | 0.3 | 1 | 1 | 0.99 | 0.99 | x
Cc1cc(C)cc(NC(=O)NCC2CCN(Cc3cc(C)ccc3C)CC2)c1 | x | x | -256 | -61 | 1.6 | 3.6* | -132
COc1ccc(NC(=O)Nc2ccccc2)cc1S(=O)(=O)N1CCCCC1 | -6 | 1.1 | -346 | -67 | 1.7 | 4.5* | -187
O=C(O)c1cc(S(=O)(=O)Nc2ccc3oc(=O)sc3c2)ccc1O | 8 | 0.9 | 65* | -5 | 1.1 | 0.35 | 72*
CCCn1ncc(CN2CCC(C(=O)Nc3cccc(-c4cccc(F)c4)c3)CC2)c1C | x | x | -426 | -4 | 1 | 5.3* | -428
O=C(CCN1C(=O)/C(=C\c2ccco2)SC1=S)Nc1ccc(C(=O)O)c(O)c1 | x | x | 56* | -16 | 1.2 | 0.44 | 76*
CNC(=S)NC1CC2CCC(C1)N2Cc1ccccc1 (stereo unspecified) | 10 | 0.9 | -2 | 7 | 0.93 | 1 | x
CC/C(=N\NC(=O)CSc1ncccn1)c1ccc2c(c1)OCCO2 | -29 | 1.3 | 0 | -10 | 1.1 | 1 | x
CCOC(=O)CSc1c(-c2ccc(Cl)cc2)[nH]c2ccccc12 | 8 | 0.9 | 3 | -4 | 1 | 0.97 | x
C[C@@H]1O[C@@H](OC2C(O)C(OCCc3ccc(O)c(O)c3)OC(CO)C2OC(=O)/C=C/c2ccc(O)c(O)c2)[C@H](O)[C@H](O)[C@H]1O (stereo partly specified) | x | x | 46* | 26 | 0.74 | 0.54 | 42*
CCOC(=O)CNC(=O)c1ccc(Br)s1 | x | x | -5 | 7 | 0.93 | 1.1 | x
Cc1ccc(-n2c(-c3ccc(Cl)cc3)n[nH]c2=S)c(C)c1 | x | x | 4 | 11 | 0.89 | 0.96 | x
Cc1c(NC(=O)c2cc(Br)ccc2Cl)cccc1-n1cnnn1 | x | x | 2 | 0 | 1 | 0.98 | x
COc1cc(NS(=O)(=O)c2ccc(NC(=S)NC(=O)/C=C/c3ccco3)cc2)ncn1 | -3 | 1 | 42* | 10 | 0.9 | 0.58 | 64*
C=CCN=c1scc(-c2ccco2)n1/N=C/c1ccc(O)c(O)c1O | x | x | 59* | 8 | 0.92 | 0.41 | 68*
COc1cccc(-c2csc(NC(=O)Nc3ccccc3)n2)c1 | x | x | -221 | 12 | 0.88 | 3.2* | -111
SMILES | bIAP inhibitor | bIAP activator | mIAP inh | hIAP block | hIAP activ | mIAP activ | mIAP inh conf
C=CCn1c(SCc2ccccc2F)nc2cc(C(=O)O)ccc2c1=O | x | x | 0 | 5 | 0.95 | 1 | x
O=C(NCC1CC1(Cl)Cl)Nc1ccc(Cl)c(Cl)c1 (stereo unspecified) | x | x | -193 | -6 | 1.1 | 2.9* | -153
CN(c1ccccc1C(=O)O)S(=O)(=O)c1ccc2c3c(cccc13)C(=O)N2 | 20 | 0.8 | 46* | 10 | 0.9 | 0.54 | 62*
O=C(N/N=C/c1ccc([N+](=O)[O-])o1)c1ccncc1 | x | x | 43* | -14 | 1.1 | 0.57 | 48*
Cc1ccc(NC(=O)CSc2nnnn2C2CC2)cc1S(=O)(=O)N1CCOCC1 | x | x | 0 | -5 | 1 | 1 | x
CCCN1C(=O)c2ccc(C(=O)Nc3nccs3)cc2C1=O | 2 | 1 | -3 | -22 | 1.2 | 1 | x
CCn1c(C)nc2cc(C(=O)N/N=C/c3ccccc3)ccc21 | 5 | 0.9 | 8 | 9 | 0.91 | 0.92 | x
COc1cc(CN2CCCC(CO)(Cc3ccccc3C)C2)cc2c1OCO2 (stereo unspecified) | -3 | 1 | 6 | 9 | 0.91 | 0.94 | x
CCOP(=O)(OCC)C(NC(=O)Nc1ccc(C)c(Cl)c1)c1ccccc1 (stereo unspecified) | -6 | 1.1 | -237 | 8 | 0.92 | 3.4* | -159
O=C(Nc1ccc(F)c(Cl)c1)C1CC(=O)n2c(nc3ccccc32)N1 (stereo unspecified) | -30 | 1.3 | -182 | -89 | 1.9 | 2.8* | -142
CCc1ccc(NC(=O)CN(C)S(=O)(=O)c2ccc3[nH]c(=O)oc3c2)cc1 | x | x | 50* | 17 | 0.83 | 0.5 | 61*
Cc1ccc(S(=O)(=O)N2CCN(CC(=O)Nc3ccc4c(c3)CCC4)CC2)cc1C | -2 | 1 | -19 | -9 | 1.1 | 1.2 | x
CCOC(=O)[C@@H]1[C@H]2COc3cc(OC)ccc3[C@@H]2N2C(=O)N(c3ccc(F)cc3)C(=O)[C@]12C | x | x | -3 | -14 | 1.1 | 1 | x
C#CCOCCOCCOCCNc1nc(N2CCN(C(=O)CCCCCCCCCCNC(=O)[C@H]([C@@H](C)CC)n3cc(CCCCCN)nn3)CC2)nc(N2CCN(C(=O)CCCCCCCCCCNC(=O)[C@H](CCCCN)n3cc(CCCC(=O)O)nn3)CC2)n1 | x | x | -142 | -8 | 1.1 | 2.4* | -222
Cc1cc(NS(=O)(=O)c2ccc(Nc3nc(-c4sc(N)nc4C)cs3)cc2)no1 | -27 | 1.3 | 44* | 0 | 1 | 0.56 | 59*
C=CCc1cc(Cl)ccc1OC(=O)Nc1cccc(Cl)c1 | x | x | -202 | -9 | 1.1 | 3* | -105
O=C(COC(=O)c1ccc(Br)o1)Nc1ncc([N+](=O)[O-])s1 | x | x | 61* | 12 | 0.88 | 0.39 | 59*
COCc1ccc(C(=O)N2CCCC(C(=O)c3cc(F)ccc3F)C2)s1 (stereo unspecified) | -9 | 1.1 | -3 | 0 | 1 | 1 | x
NC1=NC(=O)/C(=C\c2ccco2)S1 | x | x | 75* | 13 | 0.87 | 0.25 | 82*
COc1c(Cl)cc(C(=O)NN)cc1Cl | 7 | 0.9 | -1 | -15 | 1.2 | 1 | x
CC(C)C1Nc2ccc(S(N)(=O)=O)cc2C2C=CCC21 (stereo unspecified) | -3 | 1 | 48* | 10 | 0.91 | 0.52 | 45*
CCOC(=O)NNc1ccc2nonc2c1[N+](=O)[O-] | x | x | 43* | 8 | 0.92 | 0.57 | 44*
COc1cc(/C=C2\SC(=S)N(NC(=O)c3ccccc3O)C2=O)ccc1O | x | x | 37 | 18 | 0.82 | 0.63 | x
O=C(CCl)Nc1nc(-c2ccco2)c(-c2ccco2)s1 | 1 | 1 | 77* | -6 | 1.1 | 0.23 | 74*
